High-throughput results as filed in PubChem BioAssay.
Shown are actives, neighbours in structure and some others; about 4% of the full set was active somewhere.
TAAR1 agonist – agonists of human TAAR1; activation, % at 3 µM; 0.99% of 360,000 active; AID 624467; CHO RD-HGA16 TAAR1, Fluo-8 calcium fluorescence; vehicle wells 0%, saturating PEA agonist 100%; Q96RJ0;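 active means activation above the mean activation of all test compounds in the run plus 3 SD, cut at about 38% in these data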
Target sequence (Q96RJ0 whole entry, looked up): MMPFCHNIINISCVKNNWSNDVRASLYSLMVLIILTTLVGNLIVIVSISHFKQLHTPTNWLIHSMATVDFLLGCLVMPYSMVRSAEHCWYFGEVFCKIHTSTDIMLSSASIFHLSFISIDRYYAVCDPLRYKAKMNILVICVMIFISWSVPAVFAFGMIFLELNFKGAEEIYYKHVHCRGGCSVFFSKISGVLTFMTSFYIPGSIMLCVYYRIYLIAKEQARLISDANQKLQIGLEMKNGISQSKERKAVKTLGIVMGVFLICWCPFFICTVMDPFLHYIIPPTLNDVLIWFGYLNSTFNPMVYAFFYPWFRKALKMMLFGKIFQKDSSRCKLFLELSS
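Assay system – CHO-derived RD-HGA16 cells with stable Gα16 and human TAAR1 · Compound dosing – one-point dosing at 3 µM (nominal) · Incubation – 17-24 h seeding, 75 min 37 °C dye, 30 min RT · Measured by – kinetic Fluo-8 calcium fluorescence · Control set – DMSO vehicle as 0%, PEA at EC100 as 100% · Repeats – single well for each compound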
OX1R antag-1 – OX1R (human) antagonism; O43613; OX1R-expressing cells, FRET antagonist read-out; inhibition, % at 6.6 µM; 1.8% of 330,000 active; AID 485270; in the data active means inhibition mostly above about 38%, no sharp cut-off; inactive means mostly below about 40%;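 further: 0% = agonist challenge alone and 100% = reference antagonist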
Target sequence (O43613 whole entry, looked up): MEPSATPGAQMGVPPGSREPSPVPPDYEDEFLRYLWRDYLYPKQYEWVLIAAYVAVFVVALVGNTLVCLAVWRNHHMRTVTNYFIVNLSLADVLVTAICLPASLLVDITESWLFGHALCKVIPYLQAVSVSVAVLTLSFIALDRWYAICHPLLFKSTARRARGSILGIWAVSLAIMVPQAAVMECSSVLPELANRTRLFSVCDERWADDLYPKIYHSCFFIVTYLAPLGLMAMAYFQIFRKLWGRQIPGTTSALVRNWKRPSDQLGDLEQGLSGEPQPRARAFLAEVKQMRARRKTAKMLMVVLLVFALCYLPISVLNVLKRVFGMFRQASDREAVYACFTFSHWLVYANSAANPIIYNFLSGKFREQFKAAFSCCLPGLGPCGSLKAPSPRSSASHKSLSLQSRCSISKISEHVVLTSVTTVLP
CHO parental Ca – counter-screen for OX1R antagonists: effect in parental CHO cells; parental CHO-K1, ATP-induced calcium, Fluo-8 fluorescence; inhibition, % at 5.6 µM; 0.63% of 330,000 active; AID 463079;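 active means inhibition above that plate's mean sample inhibition plus 3 SD, cut at about 26% in these data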;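 further: 0% = ATP-challenged DMSO wells and 100% = DMSO wells without ATP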
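Material – parental CHO cells · Reagent – ATP stimulus · Compound – single nominal dose of 5.6 µM per compound · Detection – Fluo-8 fluorescence · Read-out basis – percent inhibition of calcium signal · Controls – ATP-challenged DMSO wells low, unchallenged DMSO wells high · Repeats – no replicates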
OX1R antag-2 – blocks the human orexin 1 receptor. 0.43% of 330,000 active. O43613. CHO/OX1R cells, Fluo-8 calcium fluorescence, orexin A. AID 434989. inhibition, % at 5 µM;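 active means inhibition above its plate's threshold, mean inhibition of all tested compounds on the plate plus 3 SD, cut at about 37% in these data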;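 further: 0% = orexin A challenge wells and 100% = SB-334867-A antagonist wells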
TAAR1 antag – antagonists of human TAAR1; Q96RJ0; CHO RD-HGA16 TAAR1, Fluo-8 calcium fluorescence, antagonist; inhibition, % at 3 µM; 1.5% of 360,000 active; AID 624466;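 active means inhibition above a per-plate cutoff, the mean inhibition of test compounds on that plate plus 3 SD, cut at about 49% in these data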;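 further: 0% = DMSO plus EC80 beta-PEA response and 100% = DMSO alone without agonist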
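Test system: RD-HGA16 CHO cells with stable hTAAR1 and Gα16 / Probe or stimulus: EC80 β-phenethylamine stimulus / Times: seeding 17-24 h prior, 75-min 37 °C, 30-min RT dye loading / Detection: Fluo-8 calcium-sensitive fluorescence / Read-out basis: % inhibition scaled between DMSO and EC80 PEA controls / Repeats: singlicate, one well per test compound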
OX1R HTRF conf – confirmation of human orexin 1 receptor antagonists, HTRF format; shares compounds with OX1R antag-1; OX1R-expressing cells, HTRF antagonist assay; inhibition, % at 6.6 µM; 49% of 1,800 active; in the data active means inhibition above about 55%;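 further: CHO cells expressing OX1R stimulated with orexin A at about EC80; 0% = agonist challenge alone and 100% = reference antagonist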
CHO-K1 HTRF – counter-screen: parental CHO-K1 HTRF response; parental CHO-K1 cells, HTRF counterscreen; shares compounds with OX1R antag-1; AID 493232; inhibition, % at 6.6 µM; 48% of 1,800 active; in the data active means inhibition above about 17%;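 further: 0% = agonist challenge with vehicle and 100% = vehicle alone without agonist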
nonsel antag count – nonselective antagonist in TAAR1 antagonist counter-screen; shares compounds with TAAR1 antag; counterscreen cell line, calcium fluorescence, antagonist mode; inhibition, % at 3 µM; 77% of 2,400 active; AID 651780; in the data active means inhibition above about 22%;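 further: CHO-Ga16 host cells stimulated with ATP at an EC80 level; 0% = agonist EC80 plus vehicle and 100% = vehicle without agonist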
TAAR1 antag conf – confirmation of human TAAR1 antagonists; TAAR1-expressing cells, fluorescence antagonist read-out; inhibition, % at 3 µM; shares compounds with TAAR1 antag; 40% of 2,400 active; AID 651785; in the data active means inhibition above about 49%;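 further: CHO-Ga16 host cells challenged with agonist PEA near its EC80; 0% = agonist at EC80 plus vehicle and 100% = vehicle with no agonist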
Ga16 nonsel ag – counter-screen for TAAR1 antagonists: nonselective Ga16 agonists; shares compounds with TAAR1 antag; Ga16-expressing cells, calcium fluorescence, agonist counterscreen; activation, % at 3 µM; 18% of 2,400 active; in the data active means activation above about 12%;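 further: 0% = vehicle wells and 100% = saturating stimulus response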
TAAR1 ag count – activates human TAAR1 in antagonist counter-screen; activation, % at 3 µM; 2% of 2,400 active; hTAAR1 cell line, fluorescence activation, agonist mode; shares compounds with TAAR1 antag; in the data active means activation above about 37%;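 further: CHO cells stably expressing TAAR1 with calcium dye readout; 0% = DMSO vehicle and 100% = full agonist response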
Starred values were filed as active, the others as inactive; . = not tested or not shown.

SMILES	TAAR1 agonist	OX1R antag-1	CHO parental Ca	OX1R antag-2	TAAR1 antag	nonsel antag count	TAAR1 antag conf	Ga16 nonsel ag	TAAR1 ag count	others
O=C(O)c1cccc(N=Nc2c(O)[nH]c(=O)[nH]c2=O)c1	0	138*	-13	3	-11	.	.	.	.	OX1R HTRF conf=62*;CHO-K1 HTRF=92*
O=C(NCCN1CCC2(CC1)C(=O)NCN2c1ccccc1)c1ccccc1C(F)(F)F	-1	.	.	.	-3	.	.	.	.
Cc1ccc(C(=O)O)cc1N=Nc1c(O)[nH]c(=O)[nH]c1=O	2	154*	-3	4	-11	.	.	.	.	OX1R HTRF conf=57*;CHO-K1 HTRF=101*
CCC(c1nnnn1Cc1ccccc1)N1CCC(n2c(=O)[nH]c3ccccc32)CC1 (stereo not drawn)	24	.	.	.	72*	35*	56*	11	14
COc1cccc(C(c2nnnn2-c2c(C)cccc2C)N2CCC(n3c(=O)[nH]c4ccccc43)CC2)c1OC (stereo not drawn)	1	.	.	.	31	.	.	.	.
C[C@]12CCC3C(CC[C@H]4C[C@@H](O)[C@H](O)C[C@]34C)C1CC[C@@H]2O (stereo partly drawn)	13	8	-7	-9	12	.	.	.	.
CCCCn1nnnc1C(CCSC)N1CCC(n2c(=O)[nH]c3ccccc32)CC1 (stereo not drawn)	17	.	.	.	65*	29*	54*	10	27
O=c1[nH]c(O)c(N=Nc2ccc([N+](=O)[O-])cc2)c(=O)[nH]1	7	89*	2	-25	8	.	.	.	.	OX1R HTRF conf=62*;CHO-K1 HTRF=99*
O=C1CC2OCC=C3CN4CCC56c7ccccc7N1C5C2C3CC46O (stereo not drawn)	2	.	.	.	-8	.	.	.	.
CCOC(=O)c1sc(N=Nc2c(O)[nH]c(=O)[nH]c2=O)c(C(=O)OCC)c1C	.	7	4	-6	.	.	.	.	.
C[n+]1ccc(-c2ccccc2)c2ccccc21	1	96*	-1	4	1	.	.	.	.	OX1R HTRF conf=76*;CHO-K1 HTRF=84*
COc1ccc2[nH]c(C)c(CCNCc3cccnc3)c2c1	10	0	-5	4	-4	.	.	.	.
Cc1ccc(N=Nc2c(O)[nH]c(=O)[nH]c2=O)c([N+](=O)[O-])c1	-1	124*	-3	-8	0	.	.	.	.	OX1R HTRF conf=38;CHO-K1 HTRF=56*
CC(=O)N1CN2CN(C(C)=O)CC(C(=O)c3ccccc3)(C2)C1	0	13	5	-16	2	.	.	.	.
O=c1[nH]c(O)c(C=Nc2ccccc2[N+](=O)[O-])c(=O)[nH]1	.	18	-7	-17	.	.	.	.	.
COc1ccc(CNCCc2c[nH]c3ccccc23)c(OC)c1C	28	-7	-13	-17	3	.	.	.	.
COc1cc2c(cc1OC)C13CCN4CC5CCOC6CC(=O)N2C1C6C5CC43 (stereo not drawn)	0	.	.	.	-7	.	.	.	.
O=c1[nH]c2ccccc2n1C1CCN(C(c2ccnc3ccccc23)c2nnnn2-c2ccc3c(c2)OCCO3)CC1 (stereo not drawn)	18	.	.	.	66*	11	48	13*	48*
CC(=O)N1CN2CN(C(C)=O)CC(C(=O)c3ccc([N+](=O)[O-])cc3)(C2)C1	2	93*	-3	-8	-13	.	.	.	.	OX1R HTRF conf=58*;CHO-K1 HTRF=52*
COc1ccc(-n2c(/C=C/c3ccc(O)c(OC)c3)nc3ccccc3c2=O)cc1	7	24	-4	8	59*	29*	43	7	4
O=C(NCCN1CCC2(CC1)C(=O)NCN2c1ccccc1)c1cc(C(F)(F)F)ccc1C(F)(F)F	2	.	.	.	-11	.	.	.	.
O=C(NCP(=O)(Oc1ccccc1)Oc1ccccc1)OCc1ccccc1	3	.	.	.	14	.	.	.	.
CCCCn1nnnc1C(C1CC1)N1CCC(n2c(=O)[nH]c3ccccc32)CC1 (stereo not drawn)	15	.	.	.	73*	24*	45	10	20
Cc1nc2ccccc2c(=O)n1-c1ccc(-c2ccccc2)cc1	12	11	-13	-38	50*	23*	48	6	10
O=C1NC(=O)C(=Cc2ccc(N3CCOCC3)o2)C(=O)N1	20	92*	3	-15	0	.	.	.	.	OX1R HTRF conf=50;CHO-K1 HTRF=99*
SMILES	TAAR1 agonist	OX1R antag-1	CHO parental Ca	OX1R antag-2	TAAR1 antag	nonsel antag count	TAAR1 antag conf	Ga16 nonsel ag	TAAR1 ag count	others
CCCCn1nnnc1C(CCc1ccccc1)N1CCC(n2c(=O)[nH]c3ccccc32)CC1 (stereo not drawn)	11	.	.	.	67*	19	45	7	27
Cc1cc2c(cc1C)NP(=S)(c1ccccc1)N2	0	.	.	.	8	.	.	.	.
CN1C(=O)NC(=O)C(N=Nc2ccc(Cl)cc2)C1=O (stereo not drawn)	-1	.	.	.	-17	.	.	.	.
C#CCN(C)C(C)Cc1ccccc1 (stereo not drawn)	4	6	-10	2	-10	.	.	.	.
COc1ccc(-n2nnnc2C(CCc2ccccc2)N2CCC(n3c(=O)[nH]c4ccccc43)CC2)cc1 (stereo not drawn)	7	.	.	.	57*	9	39	5	4
O=C1NC(=S)N(c2ccccc2)C(=O)/C1=C/c1ccco1	2	-11	-6	-12	8	.	.	.	.
OC1CN2CCCC(O)C2C1O (stereo not drawn)	1	.	.	.	-9	.	.	.	.
CCOC(=O)Cn1cc([N+](=O)[O-])nc1[N+](=O)[O-]	2	92*	0	-14	3	.	.	.	.	OX1R HTRF conf=42;CHO-K1 HTRF=53*
COC(=O)C1=C(c2cccc3c2S(=O)(=O)c2ccccc2-3)C[C@@H]2CC[C@H]1N2C(=O)N1CCOCC1	4	6	-10	-12	10	.	.	.	.
COc1ccc(-n2c(/C=C/c3ccc(O)cc3)nc3ccccc3c2=O)cc1	8	28	-6	-15	66*	30*	29	5	3
O=C1C2CC(CN3CCCCC23)C2CCCCN12 (stereo not drawn)	1	.	.	.	5	.	.	.	.
